Bioassay records deposited in PubChem by Sanford-Burnham Center for Chemical Genomics.
Compounds with a hit are over-represented: about 1.1% of the library has one in this group of screens.
Diaph inh CS = counter-screen for diaphorase-based assays: diaphorase inhibitors and chemical oxidizers; diaphorase resazurin-to-resorufin fluorescence, NADH, 16 min; bacterial (C. kluyveri) enzyme, not human; inhibition, % at 20 µM; 0.69% of 190,000 active; AID 1217;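 active means primary screen inhibition at 20 µM above a set limit, cut at about 50% in these data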;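 further: plate controls were DMSO with full reaction for no effect and wells lacking NADH for full effect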
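Benchmarks: positive control wells lacking NADH, neutral wells with DMSO only. System: bacterial diaphorase enzyme (C. kluyveri). Input: 0.14 U/mL diaphorase, enzyme working solution. Detection: resorufin fluorescence, excitation 544 nm, emission 590 nm. Times: 16-min room-temperature incubation before reading.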
G6PDH counter = L. mesenteroides G6PDH inhibition counter-screen; Purified L. mesenteroides G6PDH, diaphorase/resazurin coupled fluorescence, 45 min; inhibition, % at 5 µM; 0.12% of 200,000 active; AID 1020; in the data active means inhibition above about 50%
Diaphorase act = diaphorase activation or chemical reduction counter-screen. Diaphorase/resazurin coupled assay, resorufin fluorescence, 16 min; active compounds read high; 1 = vehicle wells, 0 = NADH-free wells. activation factor at 20 µM. 0.005% of 190,000 active. AID 1229;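 active means diaphorase activity raised at least twofold by the compound at 20 µM; inactive means activation factor below 2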
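Measured by – red resorufin fluorescence at 544/590 nm excitation/emission · Test system – Clostridium kluyveri diaphorase, purified enzyme · Incubation – reaction time 16 min, room temperature · Buffer or medium – 50 mM HEPES pH 7.4 with 4.542 mM MgCl2, 0.005% Tween 20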
PMI activator = activators of human phosphomannose isomerase. P34949. purified human PMI, coupled resazurin fluorescence, 20 min; active compounds read high; 1 = vehicle control, 0 substrate-free wells. 0.005% of 190,000 active. activation factor at 20 µM. AID 1214;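 active means activation factor of 2 or more at 20 µM, relative to plate controls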
Target sequence (P34949 whole entry, looked up): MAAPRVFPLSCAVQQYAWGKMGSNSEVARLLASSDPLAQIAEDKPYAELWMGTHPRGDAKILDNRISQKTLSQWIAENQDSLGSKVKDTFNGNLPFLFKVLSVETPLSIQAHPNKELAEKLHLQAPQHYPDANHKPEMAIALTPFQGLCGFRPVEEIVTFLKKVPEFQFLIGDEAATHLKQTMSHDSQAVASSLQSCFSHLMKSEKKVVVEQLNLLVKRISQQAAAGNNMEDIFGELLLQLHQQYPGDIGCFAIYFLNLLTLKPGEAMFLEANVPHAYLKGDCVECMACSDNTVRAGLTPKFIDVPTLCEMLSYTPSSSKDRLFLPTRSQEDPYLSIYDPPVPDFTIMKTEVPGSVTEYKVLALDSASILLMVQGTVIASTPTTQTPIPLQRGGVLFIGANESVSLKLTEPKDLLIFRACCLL
PMI act satM6P = activators of human phosphomannose isomerase at near-saturating mannose 6-phosphate; P34949; coupled PMI enzyme assay, resazurin fluorescence, 20 min; active compounds read high; 1 = untreated enzyme, 0 = substrate-free blank; activation factor at 20 µM; 0.34% of 190,000 active;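 active means activation factor of 2 or more at 20 µM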
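Material: human phosphomannose isomerase with PGI, G6PDH, diaphorase coupling enzymes. Quantity: 15 ng/mL PMI. Medium: HEPES pH 7.4 buffer with MgCl2 and Tween-20. Reagent: Near-saturating mannose-6-phosphate, 1.0 mM. Compound: 20 µM single dose. Times: enzyme reaction with compound 20 min at room temperature. Detection: resorufin fluorescence at Ex 544/Em 590 nm.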
* hit, by the source's call; . = no result given.

SMILES	Diaph inh CS	G6PDH counter	Diaphorase act	PMI activator	PMI act satM6P
Cc1ccc(SCc2cc(=O)[nH]c(Nc3nc(C)c4ccc(C)cc4n3)n2)cc1	22	-22	0.8	1.5	2*
CC(=O)Nc1ccccc1OCC(=O)c1cc(C)n(Cc2cccs2)c1C	20	-4	0.8	0.8	0.8
CCC(CC)C(=O)N1CCN(c2ccccc2)CC1	13	8	0.9	1.8	2.8*
CC1CC(C)(C)CC2(C1)NC(=S)N(c1ccccc1)N2 (centres undefined)	4	4	1	1.7	2*
COc1cc(NCCCCCCCN)c2ncccc2c1	17	53*	0.8	0.8	0.5
CN(CC1CCOCC1)C(=O)CC1C(=O)NCCN1CC1CCCCC1 (centres undefined)	11	11	0.9	1	0.8
CSCc1nc2scc(-c3ccccc3)c2c(=O)[nH]1	0	11	1	1.3	1.2
CCOC(=O)c1cn(-c2c(Cl)cccc2Cl)c2cc(Cl)c([N+](=O)[O-])cc2c1=O	52*	0	0.5	1.1	1.1
Cc1ccc(-n2nnc3c(SCC(=O)NCc4ccco4)ncnc32)cc1	57*	0	0.4	0.9	0.7
O=C1CCCC2=C1C(c1ccco1)Nc1ccc(C(=O)c3ccccc3)cc1N2 (centres undefined)	68*	32	0.3	1.2	1.3
COc1ccc(Cl)cc1-c1nc(SCC(=O)NC2CC2)n[nH]1	9	5	0.9	0.9	0.9
O=C(c1ccc(CNS(=O)(=O)c2ccc(Br)cc2)cc1)N1CCCC1	9	3	0.9	0.9	1
O=C1CC(SC2=NCCS2)C(=O)N1c1cccc(Cl)c1Cl (centres undefined)	12	-2	0.9	1.1	1.1
COc1ccc(N2C(=O)c3ccccc3NC2(C)C)cc1	-1	4	1	1.1	1.1
CCn1c(=O)n(CC)c2cc(S(N)(=O)=O)ccc21	20	6	0.8	0.9	1
O=C1c2ccccc2NC(c2cn[nH]c2-c2ccc(Cl)cc2)N1O (centres undefined)	13	10	0.9	1.7	2.2*
O=C1/C(=C/c2ccco2)SC(=S)N1C1CCS(=O)(=O)C1 (centres undefined)	61*	13	0.4	0.8	0.5
CCN(CC)C(=O)CSc1nc2c(sc(=S)n2Cc2ccco2)c(=O)n1-c1ccccc1	51*	1	0.5	0.8	0.5
Cc1oc2c(c1C(=O)N1CCC(C)CC1)C(=O)c1ccccc1C2=O	18	56*	0.8	1	0.5
COc1cc2c(C#N)c(N3CCOCC3)nc(N)c2c(N)n1	22	8	0.8	0.7	0.8
CCOC(=O)c1nn(-c2ccc(F)cc2)c(=O)c2c(N)scc12	32	51*	0.7	0.6	0.4
CCN(CC)C(=O)c1ccc2nc(-c3ccccc3)c(-c3ccccc3)nc2c1	17	7	0.8	0.9	0.9
COc1cccc(N=C2SC(CC(=O)Nc3ccccc3)C(=O)N2Cc2ccccn2)c1 (centres undefined)	12	1	0.9	1.1	0.9
CC(OCC(O)CN(C)Cc1nc2ccccc2c(=O)[nH]1)c1ccc(Cl)cc1 (centres undefined)	-12	15	1.1	1.1	1
Nc1cc(=O)[nH]c(SCC(=O)NNC(=O)Cc2ccccc2)n1	-1	-1	1	1	0.9
SMILES	Diaph inh CS	G6PDH counter	Diaphorase act	PMI activator	PMI act satM6P
O=C1NC2(NN1c1ccccc1)C1CC3CC(C1)CC2C3 (centres undefined)	8	-7	0.9	1	1
O=c1c2c([N+](=O)[O-])cc([N+](=O)[O-])cc2sn1-c1ccc(Br)cc1	67*	-4	0.3	-0.1	0
Cc1cc(=O)n(CCCO)c(O)c1C#N	24	21	0.8	0.9	0.6
CCC(C)NC(=O)c1ccc(CS(=O)(=O)Cc2ccc(Cl)cc2)o1 (centres undefined)	14	7	0.9	0.9	0.9
CN(C)c1ccc(/C=N/n2c(-c3cccnc3)n[nH]c2=S)cc1	72*	7	0.3	0.9	0.9
Cc1cc(-c2n[nH]c(=S)n2/N=C/C=C/c2ccccc2)n[nH]1	50*	6	0.5	0.8	1
COC(=O)N/N=C\c1c(C)[nH]n(-c2ccccc2)c1=O	25	16	0.8	0.8	0.7
C=CCn1c(CCc2cc(C(C)(C)C)c(O)c(C(C)(C)C)c2)n[nH]c1=S	24	4	0.8	0.9	0.9
Cc1ccc(C(c2nnnn2CC2CCCO2)N2CCN(Cc3ccccc3)CC2)cc1 (centres undefined)	.	3	.	.	.
COc1cc(/C=N/Nc2ccccc2)ccc1OC(=O)c1cccs1	6	-7	0.9	1.5	2.2*
COC(=O)c1cc(O)c(OCc2ccccc2)c(O)c1	10	-8	0.9	0.9	0.9
O=C(O)c1ccccc1C(=O)NNc1ccc(F)cc1F	19	0	0.8	1.6	2.5*
COc1ccc2c(c1OC)C(=O)OC2C1c2c(cc3c(c2OC)OCO3)CCN1C (centres undefined)	30	8	0.7	1.1	1.1
COc1cccc(C2=Nc3cccc4cccc(c34)N2)c1	16	-12	0.8	1.2	1.6
O=[N+]([O-])c1ccccc1S(=O)(=O)NCc1cccnc1	3	1	1	1	1
COc1cc(CN2CCNC(=O)C2CC(=O)N2CCc3ccccc3C2)cc(OC)c1 (centres undefined)	22	-3	0.8	1	0.6
Cc1cccc(NC(=O)CN2C(=O)S/C(=C\c3ccc(-c4cccc(C(=O)O)c4C)o3)C2=O)c1	22	3	0.8	1	0.8
CCN(CC)C(=O)NC(c1ccc(C)c(F)c1)C(Cl)(Cl)Cl (centres undefined)	1	13	1	1	1.1
C=CCN1C(=O)C(CC(=O)Nc2ccc(OCCC)cc2)N(CCCN2CCN(Cc3ccccc3)CC2)C1=S (centres undefined)	20	2	0.8	0.9	0.9
Cc1ccc(S(=O)(=O)NC(=O)NN2CCCCCC2)cc1	2	5	1	1.7	2*
C=CCNC(=S)NC(CC(=O)OC)c1ccc2c(c1)OCO2 (centres undefined)	9	5	0.9	1	0.9
CCCCSc1nc(O)cc(=O)n1CC	3	4	1	1	1
COc1cc(CN2CCC(C(=O)N3CCCC(C)C3)CC2)cc(OC)c1O (centres undefined)	19	53*	0.8	0.8	0.8
CCOc1ccc2[nH]c(=O)c(C(c3nnnn3CC3CCCO3)N3CCc4ccccc4C3)cc2c1 (centres undefined)	59*	14	0.4	1.2	0.9
CCOC(=O)CC(NC(=O)c1ccc(C)cc1)c1ccc(OC)cc1 (centres undefined)	6	1	0.9	1	1
COc1ccc(S(=O)(=O)CC2(O)CCN(C(=O)CC(C)C)CC2)cc1	-6	7	1.1	1.2	1.1
COc1cccc2cc(C(=O)Nc3ccc(F)cc3)c(=Nc3ccc(C(=O)O)cc3)oc12	62*	0	0.4	1	1.1
